# Results published in ChEMBL document CHEMBL1177892, “Synthesis, anti-inflammatory and ulcerogenicity studies of some substituted pyrimido[1,6-a]azepine derivatives” (Eur J Med Chem, 2010).
# Columns and labels:
# Rattus norvegicus [1] = experiment: Antiinflammatory activity in albino rat assessed as inhibition of carrageenan-induced paw oedema at […], ip administered 1 hr before carrageenan challenge measured after 3 hrs relative to control; format: functional; set-up: scale not given: the % may be the effect or the level left; conditions: in the assay text read “relative to diclofenac sodium” for “relative to control”
# Method in brief: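 Albino rats of both sexes (120–150 g) were pre-hydrated with 3 ml water/rat by gastric tube. Oedema was induced by s.c. sub-plantar injection of 1% carrageenan gel into the right hind paw. Right and left paw dorso-ventral thickness was read with dial calipers at 1, 2 and 3 h. Inhibition % = (1 − Lt/Lc) × 100, using mean paw-thickness increase of treated versus control rats.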
# Rattus norvegicus [2] = experiment: Antiinflammatory activity in ip dosed albino rat assessed as inhibition of carrageenan-induced paw oedema administered 1 hr before carrageenan challenge measured after 3 hrs relative to control; format: functional, organism-based
# Method in brief: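 Carrageenan paw-oedema model in albino rats of both sexes (120–150 g), water-loaded with 3 ml by gastric tube. […] was calculated from doses of […], with paw-thickness inhibition read 3 h after sub-plantar injection of 1% carrageenan. Inhibition % = (1 − Lt/Lc) × 100.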
# Rattus norvegicus [3] = experiment: Toxicity in albino rat at 20 mg/kg assessed as ulcer index; conditions: in vivo
# Rattus norvegicus [4] = experiment: Toxicity in albino rat at 20 mg/kg assessed as ulcerogenicity; conditions: in vivo
SMILES,Activity (Rattus norvegicus [1]),ED50 (Rattus norvegicus [2]),UI (Rattus norvegicus [3]),Activity (Rattus norvegicus [4])
N#CC1=C(NCN2CCCC2)N(c2ccccc2)C(=O)N2CCCCC(N3CCCC3)C12 (stereo not drawn),40.29%,–,–,–
N#Cc1c2n(c(=O)n(-c3ccccc3)c1=N)CCCCC2N1CCCC1 (stereo not drawn),106.62%,8.5 µmol/kg,–,–
N#CC1=C(/N=C/Nc2ccc([N+](=O)[O-])cc2)N(c2ccccc2)C(=O)N2CCCCC(N3CCCC3)C12 (stereo not drawn),97.71%,–,4.8,3%
N#CC1=C(NCC(=O)N2CCCC2)N(c2ccccc2)C(=O)N2CCCCC(N3CCCC3)C12 (stereo not drawn),63.93%,–,–,–
N#CC1=C(/N=C/Nc2ccccc2)N(c2ccccc2)C(=O)N2CCCCC(N3CCCC3)C12 (stereo not drawn),90.52%,–,–,–
N#CC1=C(NCC(=O)N2CCCCC2)N(c2ccccc2)C(=O)N2CCCCC(N3CCCC3)C12 (stereo not drawn),61.07%,–,–,–
N#CC1=C(NCC(=O)O)N(c2ccccc2)C(=O)N2CCCCC(N3CCCC3)C12 (stereo not drawn),101.82%,10.3 µmol/kg,5.4,4%
N#CC1=C(NC(=O)Cc2ccccc2Nc2c(Cl)cccc2Cl)N(c2ccccc2)C(=O)N2CCCCC(N3CCCC3)C12 (stereo not drawn),76.71%,–,–,–
N#CC1=C(/N=C/c2ccc([N+](=O)[O-])cc2)N(c2ccccc2)C(=O)N2CCCCC(N3CCCC3)C12 (stereo not drawn),104.68%,7.14 µmol/kg,3.6,2%
COc1ccc(/C=N/C2=C(C#N)C3C(N4CCCC4)CCCCN3C(=O)N2c2ccccc2)cc1 (stereo not drawn),85.91%,–,–,–
N#CC1=C(NC(=O)c2ccccc2O)N(c2ccccc2)C(=O)N2CCCCC(N3CCCC3)C12 (stereo not drawn),74.65%,–,–,–
N#CC1=C(NCN2CCOCC2)N(c2ccccc2)C(=O)N2CCCCC(N3CCCC3)C12 (stereo not drawn),50.68%,–,–,–
CCOC(=O)C(=O)NC1=C(C#N)C2C(N3CCCC3)CCCCN2C(=O)N1c1ccccc1 (stereo not drawn),104.45%,9.13 µmol/kg,2.5,1%
COc1ccc(N/C=N/C2=C(C#N)C3C(N4CCCC4)CCCCN3C(=O)N2c2ccccc2)cc1 (stereo not drawn),57.3%,–,–,–
COC(=O)C(=O)NC1=C(C#N)C2C(N3CCCC3)CCCCN2C(=O)N1c1ccccc1 (stereo not drawn),100.79%,10.6 µmol/kg,2.2,1%
N#CC1=C(N)N(c2ccccc2)C(=O)N2CCCCC(N3CCCC3)C12 (stereo not drawn),102.85%,6.61 µmol/kg,–,–
N#CC1=C(/N=C/c2ccccc2)N(c2ccccc2)C(=O)N2CCCCC(N3CCCC3)C12 (stereo not drawn),95.9%,–,–,–
N#CC1=C(NCC(=O)N2CCOCC2)N(c2ccccc2)C(=O)N2CCCCC(N3CCCC3)C12 (stereo not drawn),83.9%,–,–,–
O=C([O-])Cc1ccccc1Nc1c(Cl)cccc1Cl.[Na+] [DICLOFENAC SODIUM],–,7.26 µmol/kg,9,6%
N#CC1=C(NCN2CCCCC2)N(c2ccccc2)C(=O)N2CCCCC(N3CCCC3)C12 (stereo not drawn),48.05%,–,–,–
